Activity and inhibition data for twelve compounds are collected here from ChEMBL document CHEMBL2311361, “Diminutive effect on T and B-cell proliferation of non-cytotoxic α-santonin derived 1,2,3-triazoles: a report” (Eur J Med Chem, 2013).

Series [1] in a line: Cytotoxicity against in Balb/c mouse B cells at 10^-6 M after 48 hrs by MTT assay. The note with it: 1 µM. The class given is cell-based. In outline: (§1)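 Spleens taken aseptically from Balb/c mice (18–22 g). Single-cell suspension made in incomplete RPMI, RBCs lysed with Tris-ammonium chloride, cells washed, resuspended in complete RPMI and checked for viability by trypan blue. Cells seeded at 1 × 10⁶ cells/mL. Compounds in DMSO tested at 1×10⁻⁴, 1×10⁻⁵ and 1×10⁻⁶ M, 48 h, 37 °C, 5% CO₂.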

A short description of series [2]: Cytotoxicity against in Balb/c mouse B cells at 10^-5 M after 48 hrs by MTT assay. The class given is cell-based. The note with it: 10 µM. In outline: as §1
Series [3] is described as follows: Cytotoxicity against in Balb/c mouse T cells at 10^-6 M after 48 hrs by MTT assay. It is filed as cell-based. Conditions: t-cell, 1 µM. In outline: as §1
Series [4] is described as follows: Cytotoxicity against in Balb/c mouse T cells at 10^-5 M after 48 hrs by MTT assay. The class given is cell-based. The note with it: t-cell, 10 µM. In outline: as §1
Series [5] in a line: Cytotoxicity against in Balb/c mouse T cells at 10^-4 M after 48 hrs by MTT assay. It is filed as cell-based. The note with it: t-cell, 100 µM. In outline:
as §1

Series [6] in a line: Cytotoxicity against in Balb/c mouse B cells at 10^-4 M after 48 hrs by MTT assay. The note with it: 100 µM. It is filed as cell-based. In outline:
as §1

Series [7] is described as follows: Immunostimulant activity in Balb/c mouse T cells assessed as inhibition of concanavalin A-induced cell proliferation at 10^-6 M after 48 hrs by MTT assay. The class given is functional. In outline:
as §1

The nature of series [8]: Immunosuppressive activity in Balb/c mouse B cells assessed as inhibition of LPS-induced cell proliferation at 10^-6 M after 48 hrs by MTT assay. The class given is functional. In outline: as §1
A short description of series [9]: Immunosuppressive activity in Balb/c mouse B cells assessed as inhibition of LPS-induced cell proliferation at 10^-5 M after 48 hrs by MTT assay. The class given is functional. In outline:
as §1

Series [10] can be described thus: Immunosuppressive activity in Balb/c mouse B cells assessed as inhibition of LPS-induced cell proliferation at 10^-4 M after 48 hrs by MTT assay. It is filed as functional. In outline: as §1
The nature of series [11]: Immunosuppressive activity in Balb/c mouse T cells assessed as inhibition of concanavalin A-induced cell proliferation at 10^-5 M after 48 hrs by MTT assay. The class given is functional. In outline:
as §1

Series [12] is described as follows: Immunosuppressive activity in Balb/c mouse T cells assessed as inhibition of concanavalin A-induced cell proliferation at 10^-4 M after 48 hrs by MTT assay. The class given is functional. In outline: as §1
Series [13] is described as follows: Immunostimulant activity in Balb/c mouse B cells assessed as inhibition of LPS-induced cell proliferation at 10^-5 M after 48 hrs by MTT assay. It is filed as functional. In outline: as §1
A short description of series [14]: Immunosuppressive activity in Balb/c mouse T cells assessed as inhibition of concanavalin A-induced cell proliferation at 10^-6 M after 48 hrs by MTT assay. It is filed as functional. The note with it: Mus musculus, Balb/c, T-cell, 48 h. In outline:
as §1

The nature of series [15]: Immunostimulant activity in Balb/c mouse B cells assessed as inhibition of LPS-induced cell proliferation at 10^-6 M after 48 hrs by MTT assay. It is filed as functional. In outline:
as §1

Series [16] can be described thus: Immunostimulant activity in Balb/c mouse T cells assessed as inhibition of concanavalin A-induced cell proliferation at 10^-5 M after 48 hrs by MTT assay. It is filed as functional. In outline:
as §1

The nature of series [17]: Immunostimulant activity in Balb/c mouse T cells assessed as inhibition of concanavalin A-induced cell proliferation at 10^-4 M after 48 hrs by MTT assay. The class given is functional. The note with it: Mus musculus, Balb/c, T-cell, 48 h. In outline: as §1
Series [18] can be described thus: Immunostimulant activity in Balb/c mouse B cells assessed as inhibition of LPS-induced cell proliferation at 10^-4 M after 48 hrs by MTT assay. It is filed as functional. In outline:
as §1

`C#CCOc1cc(C)c2c(c1C)[C@@H]1OC(=O)[C@@H](C)[C@@H]1CC2`: the Activity entry in series [1] is recorded as “Toxic”; in series [2], “Non-toxic”; in series [3], “Toxic”; in series [4], “Non-toxic”; in series [5], “Non-toxic”; in [6] it was “Non-toxic”. Moreover, the inhibition at 1 µM in series [7] came out at 24.4%; in series [8], 29.9%. In addition, the values for the inhibition at 10 µM in series [9] and in series [11] were 22.2% and 1.21%, respectively. Also, the results for the inhibition at 100 µM in [10] and in [12] were 36.8% and 12.2%, respectively.
`Cc1cc(OCc2cnnn2/C=C/c2ccccc2)c(C)c2c1CC[C@H]1[C@H](C)C(=O)O[C@@H]21`: the Activity entry in series [1], in [2], in [3], in series [4], in series [5] and in series [6] was “Non-toxic” in each case. Besides, the inhibition at 10 µM in [13] was 48.7%; in series [11] it was 95.1%. In addition, the inhibition at 1 µM in series [8] turned out to be 7.69%; in series [14], 95.1%. The results for the inhibition at 100 µM in series [10] and in series [12] were 36.8% and 95.1%, respectively.
For the compound `Cc1cc(OCc2cnnn2-c2ccc3ccccc3c2)c(C)c2c1CC[C@H]1[C@H](C)C(=O)O[C@@H]21`, the Activity entry in series [1] is “Non-toxic”; in [2] it was “Non-toxic”; in series [3] it was “Non-toxic”; in [4], “Non-toxic”; in series [5] it was “Toxic”; in series [6], “Toxic”. For the same compound, the inhibition at 1 µM in [15] turned out to be 7.69%; in [7], 12.2%. Further, the inhibition at 10 µM in series [16] was 2.43%; in series [9], 23.1%. Also, the inhibition at 100 µM in series [17] worked out at 13.4%; in series [10] it was 1.7%.
With `COc1ccc(F)c(-n2nncc2COc2cc(C)c3c(c2C)[C@@H]2OC(=O)[C@@H](C)[C@@H]2CC3)c1Br`, the Activity entry in series [1], in [2], in series [3], in series [4], in [5] and in series [6] was “Toxic” in each case. For the same compound, the results for the inhibition at 10 µM in series [13] and in [11] were 1.42% and 37.1%, respectively. Further, the values for the inhibition at 1 µM in [8] and in series [14] were 1.42% and 14.3%, respectively. Moreover, the inhibition at 100 µM came out at 24.3% in [10] and 45.7% in [12].
Turning to `Cc1cc(OCc2cnnn2-c2ccc(Br)c3ccccc23)c(C)c2c1CC[C@H]1[C@H](C)C(=O)O[C@@H]21`, the Activity result in [1] is given as “Non-toxic”; in series [2], “Toxic”; in [3] it was “Non-toxic”; in series [4], “Toxic”; in series [5], “Toxic”; in series [6], “Toxic”. The inhibition at 1 µM came out at 27.1% in series [15] and 30% in series [7]. Further, the inhibition at 100 µM was 12.8% in series [18] and 10% in [12]. Besides, the inhibition at 10 µM in series [9] is 17.1%; in series [11], 48.6%.
As for `Cc1cc(OCc2cnnn2-c2ccc(Cl)nc2)c(C)c2c1CC[C@H]1[C@H](C)C(=O)O[C@@H]21`, the Activity result is “Toxic” in series [1]; “Non-toxic” in [2]; “Toxic” in series [3]; “Non-toxic” in series [4]; “Non-toxic” in series [5]; “Non-toxic” in series [6]. For the same compound, the inhibition at 1 µM was found to be 45.7% in series [15] and 20.8% in series [14]. In addition, the inhibition at 100 µM in [18] came out at 75.7%; in series [17], 8.57%. Moreover, the inhibition at 10 µM in [16] turned out to be 12.8%; in series [9], 8.57%.
For the compound `Cc1cc(OCc2cnnn2-c2ccc(Br)cc2)c(C)c2c1CC[C@H]1[C@H](C)C(=O)O[C@@H]21`, the Activity result in series [1], in series [2], in [3], in series [4], in [5] and in [6] was “Non-toxic” in each case. In addition, the inhibition at 1 µM turned out to be 26.5% in series [15] and 1.21% in series [14]. Further, the values for the inhibition at 10 µM in series [13] and in [16] were 36.8% and 2.43%, respectively. The inhibition at 100 µM in series [17] came out at 48.8%; in [10] it was 15.4%.
As for `Cc1cc(OCc2cnnn2-c2ccc(-c3ccccc3)cc2)c(C)c2c1CC[C@H]1[C@H](C)C(=O)O[C@@H]21`, the Activity result is “Non-toxic” in series [1]; “Non-toxic” in [2]; “Non-toxic” in series [3]; “Non-toxic” in series [4]; “Toxic” in series [5]; “Toxic” in series [6]. Further, the inhibition at 1 µM in series [15] was 17.9%; in series [7] it was 35.4%. The inhibition at 100 µM came out at 15.4% in [18] and 2.43% in [17]. For the same compound, the results for the inhibition at 10 µM in series [16] and in [9] were 63.4% and 3.41%, respectively.
Consider `Cc1cc(O)c(C)c2c1CC[C@H]1[C@H](C)C(=O)O[C@@H]21`, for which the Activity result in [1], in series [2], in [3], in series [4], in series [5] and in series [6] was “Non-toxic” in each case. Further, the inhibition at 100 µM in series [18] came to 18.8%; in series [17], 80.5%. Also, the inhibition at 1 µM in series [8] was 23.1%; in series [14], 20.7%. For the same compound, the inhibition at 10 µM in [9] came to 23.9%; in series [11] it was 24.4%.
With `CC(=O)Nc1ccc(-n2nncc2COc2cc(C)c3c(c2C)[C@@H]2OC(=O)[C@@H](C)[C@@H]2CC3)cc1`, the Activity entry is “Toxic” in series [1]; “Non-toxic” in series [2]; “Toxic” in [3]; “Non-toxic” in series [4]; “Toxic” in series [5]; “Toxic” in series [6]. Further, the inhibition at 100 µM came out at 16.7% in series [18] and 27.5% in series [17]. Moreover, the inhibition at 10 µM in [16] was determined as 13.3%; in series [9], 15%. Moreover, the inhibition at 1 µM came out at 25% in series [8] and 20% in [14].
As for `Cc1cc(OCc2cnnn2-c2cc(F)c(F)cc2Br)c(C)c2c1CC[C@H]1[C@H](C)C(=O)O[C@@H]21`, the Activity result in series [1], in series [2], in [3], in series [4], in series [5] and in series [6] was “Toxic” in each case. The inhibition at 1 µM is 21.4% in [7] and 20% in [8]. The inhibition at 10 µM was found to be 21.4% in [9] and 20% in series [11]. Also, the inhibition at 100 µM in series [10] turned out to be 7.14%; in series [12] it was 15.7%.
`COc1ccc(-n2nncc2COc2cc(C)c3c(c2C)[C@@H]2OC(=O)[C@@H](C)[C@@H]2CC3)cc1OC`: the Activity result in series [1] is “Non-toxic”; in series [2], “Non-toxic”; in series [3], “Non-toxic”; in series [4] it was “Non-toxic”; in series [5] it was “Toxic”; in series [6], “Toxic”. Besides, the values for the inhibition at 1 µM in series [15] and in series [7] were 15.4% and 75.6%, respectively. The inhibition at 100 µM in series [18] was 12.8%; in [17] it was 90.2%. Also, the inhibition at 10 µM in series [16] was determined as 15.8%; in [9], 0.85%.
